Measured values as given in ChEMBL document CHEMBL3046880, “Syntheses and herbicidal activities of novel triazolinone derivatives” (J Agric Food Chem, 2008).

Assays:
[1] = test system: Echinochloa crus-galli; test: Herbicidal activity against Echinochloa crus-galli (barnyard grass) assessed as growth inhibition at 150 g of active ingredient/ha administered using post-emergence treatment measured 15 days post treatment protocol under greenhouse conditions; format: functional
Procedure, shortened: (§1)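 Test agents were formulated as 100 g/L emulsified concentrates (DMF solvent, TW-80 emulsifier), diluted with water and sprayed postemergence on pot-grown weeds. Seeds were sown 1-3 cm deep in clay soil (pH 6.5, 1.6% organic matter, 37.3% clay, CEC […]) and grown at 15–30 °C in a greenhouse. Dicots were treated at the two-leaf stage. Untreated and DMF-treated plants served as controls. Activity was scored visually 15 days after treatment.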

[2] = test system: Gossypium hirsutum; test: Phytotoxicity against Gossypium hirsutum (cotton) plant assessed as growth inhibition at 450 g of active ingredient/ha administered using post-emergence treatment measured 30 days post treatment protocol under greenhouse conditions; format: organism-based; settings: in vivo, other, 720 h
Procedure, shortened: (§2)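 Compounds were formulated as 100 g/L emulsified concentrates in DMF with TW-80 as emulsifier, then diluted with water to the required concentration. They were applied postemergence to pot-grown plants in a greenhouse. The soil was clay, pH 6.5, with 1.6% organic matter, 37.3% clay particles and CEC 12.1 mol/kg. Sulfentrazone served as the reference control.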

[3] = Phytotoxicity against Gossypium hirsutum (cotton) plant assessed as growth inhibition at 75 g of active ingredient/ha administered using post-emergence treatment measured 30 days post treatment protocol under greenhouse conditions; format: organism-based; settings: in vivo, read-out: GI; procedure, shortened: as §2
[4] = Phytotoxicity against Oryza sativa (rice) plant assessed as growth inhibition at 450 g of active ingredient/ha administered using post-emergence treatment measured 30 days post treatment protocol under greenhouse conditions; format: organism-based; settings: in vivo, read-out: GI; procedure, shortened: as §2
[5] = Phytotoxicity against Brassica napus (oilseed rape) assessed as growth inhibition at 75 g of active ingredient/ha administered using post-emergence treatment measured 30 days post treatment protocol under greenhouse conditions; format: organism-based; settings: in vivo, read-out: GI; procedure, shortened: as §2
[6] = test system: Zea mays; test: Phytotoxicity against Zea mays (maize) plant assessed as growth inhibition at 450 g of active ingredient/ha administered using post-emergence treatment measured 30 days post treatment protocol under greenhouse conditions; format: organism-based; settings: in vivo, other, 720 h; procedure, shortened: as §2
[7] = test system: Zea mays; test: Phytotoxicity against Zea mays (maize) plant assessed as growth inhibition at 150 g of active ingredient/ha administered using post-emergence treatment measured 30 days post treatment protocol under greenhouse conditions; format: organism-based; settings: in vivo, other, 720 h; procedure, shortened: as §2
[8] = test system: Glycine max; test: Phytotoxicity against Glycine max (soybean) plant assessed as growth inhibition at 150 g of active ingredient/ha administered using post-emergence treatment measured 30 days post treatment protocol under greenhouse conditions; format: organism-based; settings: in vivo, other, 720 h; procedure, shortened: as §2
[9] = Phytotoxicity against Oryza sativa (rice) plant assessed as growth inhibition at 150 g of active ingredient/ha administered using post-emergence treatment measured 30 days post treatment protocol under greenhouse conditions; format: organism-based; settings: in vivo, read-out: GI; procedure, shortened: as §2
[10] = test system: Digitaria sanguinalis; test: Herbicidal activity against Digitaria sanguinalis (hairy crabgrass) assessed as growth inhibition at 75 g of active ingredient/ha administered using post-emergence treatment measured 15 days post treatment protocol under greenhouse conditions; format: functional; procedure, shortened: as §1
[11] = test system: Digitaria sanguinalis; test: Herbicidal activity against Digitaria sanguinalis (hairy crabgrass) assessed as growth inhibition at 37.5 g of active ingredient/ha administered using post-emergence treatment measured 15 days post treatment protocol under greenhouse conditions; format: functional; procedure, shortened: as §1
[12] = test system: Senna tora; test: Herbicidal activity against Senna tora assessed as growth inhibition at 150 g of active ingredient/ha administered using post-emergence treatment measured 15 days post treatment protocol under greenhouse conditions; format: functional; procedure, shortened: as §1
[13] = test system: Chenopodium album; test: Herbicidal activity against Chenopodium album assessed as growth inhibition at 75 g of active ingredient/ha administered using post-emergence treatment measured 15 days post treatment protocol under greenhouse conditions; format: functional; procedure, shortened: as §1
[14] = test system: Chenopodium album; test: Herbicidal activity against Chenopodium album assessed as growth inhibition at 37.5 g of active ingredient/ha administered using post-emergence treatment measured 15 days post treatment protocol under greenhouse conditions; format: functional; procedure, shortened: as §1
[15] = test system: Chenopodium album; test: Herbicidal activity against Chenopodium album assessed as growth inhibition at 150 g of active ingredient/ha administered using post-emergence treatment measured 15 days post treatment protocol under greenhouse conditions; format: functional; procedure, shortened: as §1
[16] = test system: Amaranthus retroflexus; test: Herbicidal activity against Amaranthus retroflexus assessed as growth inhibition at 150 g of active ingredient/ha administered using post-emergence treatment measured 15 days post treatment protocol under greenhouse conditions; format: functional; procedure, shortened: as §1
[17] = test system: Digitaria sanguinalis; test: Herbicidal activity against Digitaria sanguinalis (hairy crabgrass) assessed as growth inhibition at 150 g of active ingredient/ha administered using post-emergence treatment measured 15 days post treatment protocol under greenhouse conditions; format: functional; procedure, shortened: as §1
[18] = test system: Echinochloa crus-galli; test: Herbicidal activity against Echinochloa crus-galli (barnyard grass) assessed as growth inhibition at 75 g of active ingredient/ha administered using post-emergence treatment measured 15 days post treatment protocol under greenhouse conditions; format: functional; procedure, shortened: as §1
[19] = test system: Cerastium arvense; test: Herbicidal activity against Cerastium arvense assessed as growth inhibition at 37.5 g of active ingredient/ha administered using post-emergence treatment measured 15 days post treatment protocol under greenhouse conditions; format: functional; procedure, shortened: as §1
[20] = test system: Eclipta prostrata; test: Herbicidal activity against Eclipta prostrata assessed as growth inhibition at 75 g of active ingredient/ha administered using post-emergence treatment measured 15 days post treatment protocol under greenhouse conditions; format: functional; procedure, shortened: as §1
[21] = test system: Brassica napus; test: Phytotoxicity against Brassica napus (oilseed rape) assessed as growth inhibition at 300 g of active ingredient/ha administered using post-emergence treatment measured 30 days post treatment protocol under greenhouse conditions; format: organism-based; settings: in vivo, other, 720 h; procedure, shortened: as §2

**Q.** What does the source list for `CCS(=O)(=O)Nc1cc(-n2nc(C)n(Cc3ccccc3/C(=N\OC)C(=O)OC)c2=O)c(F)cc1Cl`?
**A.** growth inhibition (GI) [1]: 50%; Activity [2]: Toxic; inhibition at 720 h [3]: 60%; inhibition at 720 h [4]: 10%; inhibition at 720 h [5]: 80%; Activity [6]: Toxic; Activity [7]: Toxic; Activity [8]: Toxic; inhibition at 720 h [9]: 0%; growth inhibition (GI) [10]: 50%; growth inhibition (GI) [11]: 50%; growth inhibition (GI) [12]: 100%; growth inhibition (GI) [13]: >80%; growth inhibition (GI) [14]: 50%; growth inhibition (GI) [15]: >80%; growth inhibition (GI) [16]: 100%; growth inhibition (GI) [17]: 50%; growth inhibition (GI) [18]: 50%; growth inhibition (GI) [19]: >80%; growth inhibition (GI) [20]: >80%; Activity [21]: Toxic
